# Screening results: PubChem, several laboratories
# Pemphigus Ab inh – inhibitors of pemphigus antibody binding to DSG3, primary screen, biochemical, bead-based, flow cytometry, scFv-GFP. binding (percent of control), % at 10 µM. DSG3-coupled beads, scFv-anti-DSG3-GFP binding; active compounds read low. 310,000 compounds, 0.48% hits. Desmoglein-3 (Homo sapiens), P32926;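 active = binding more than 3 SD below its plate's average and above zero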;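 note: hits lower antibody fragment binding to DSG3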
# MBD2 inh – inhibitors of MBD2 binding to methylated DNA, primary screen, biochemical, TR-FRET, DNA-binding domain, human | Methyl-CpG-binding domain protein 2 (Homo sapiens), Q9UBB5 | MBD2 binding to methylated oligonucleotide | inhibition, % at 4.4 µM | 370,000 compounds, 0.31% hits | AID 686964, 2013; in the data active = inhibition above about 13%
# HCV NS3 hel inh – inhibitors of HCV NS3 helicase, primary screen, biochemical, Cy5 molecular beacon fluorescence. inhibition, % at 10.9 µM. Hepatitis C virus NS3 helicase. AID 1800, 2009. 290,000 compounds, 0.56% hits. NS3 helicase DNA unwinding;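 active = inhibition above the mean of all tested compounds plus 3 SD, set per campaign, cut at about 35% in these data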;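 note: 0% = DMSO wells and 100% = thioflavine S control wells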
#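 Assay system: hepatitis C virus NS3 helicase domain fragment enzyme. Also added: annealed dual-labelled DNA beacon duplex, ATP-started. Timing: 1 h reaction at 25 °C, ATP-initiated. Technique: Cy5 fluorescence at 0 and 60 min, beacon hairpin quenching. Evaluation: % inhibition of unwinding. Replication: one well per compound.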
# DNMT1 block – human DNMT1 methyltransferase inhibitors, primary screen, biochemical, molecular beacon, fluorescence, HinP1I cleavage, uHTS. DNA (cytosine-5)-methyltransferase 1 (Homo sapiens), P26358. inhibition (reported as % activation of signal), % at 10 µM. 360,000 compounds, 0.83% hits. AID 588458, 2011; in the data active = inhibition above about 50%
# SUMO1-SIM PPI – modulators of SUMO1 protein-protein interactions, primary screen, biochemical, uHTS. 360,000 compounds, 0.33% hits. inhibition, % at 20 µM. Small ubiquitin-related modifier 1 (Homo sapiens), P63165. SUMO1 binding to a labelled peptide, TR-FRET, 1 h. AID 602429, 2012; in the data active = inhibition above about 37%
# Target sequence (P63165 whole entry, looked up): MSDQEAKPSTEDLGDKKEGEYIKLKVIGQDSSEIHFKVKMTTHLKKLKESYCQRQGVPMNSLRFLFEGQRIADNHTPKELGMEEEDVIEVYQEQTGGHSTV
# UHRF1 MBD2 ctr – UHRF1 methylated DNA binding inhibitors, primary screen, counter-screen for MBD2 inhibitor project, biochemical, TR-FRET, human UHRF1, single concentration | E3 ubiquitin-protein ligase UHRF1 (Homo sapiens), Q96T88 | UHRF1 binding to methylated oligo | inhibition, % at 4.4 µM | 370,000 compounds, 0.75% hits | AID 687016, 2013; in the data active = inhibition above about 21%;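 note: UHRF1 SRA domain binding a hemimethylated CpG hairpin DNA probe; 0% = median of test compound wells and 100% = reference inhibitor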
# * marks the source's active call; other numbers are inactive results; i = inactive; ? = inconclusive; . = no result given. The list is not random: actives were taken first. Their share in the collection is about 2.5%.
SMILES,Pemphigus Ab inh,MBD2 inh,HCV NS3 hel inh,DNMT1 block,SUMO1-SIM PPI,UHRF1 MBD2 ctr
O=C(NC(Cc1ccccc1)C(=O)NCCc1ccccn1)c1cccs1 (stereo not given),86,0,-1,1,-6,0
COc1ccc(Cl)cc1Nc1nc(NCCO)nc(N2CCCCC2)n1,102,-4,.,-10,2,-7
COc1ccc(C(C(=O)NC2CCCCC2)N(Cc2cccs2)C(=O)Cc2c[nH]c3ccccc23)cc1 (stereo not given),30*,2,1,-6,0,1
O=C(Cc1ccc2ccccc2c1)Nc1ccccc1Br,87*,-1,0,-1,4,0
CCN1/C(=C/C(C)=C/c2sc3ccccc3[n+]2CC)Sc2ccccc21,23*,-12,2,13,21,-4
COc1cc(NC(=O)c2ccc3c(c2)OCO3)ccc1NC(=O)C(C)C,108,2,2,-7,0,66*
Cc1ccc(N2C(=O)c3cccc4c(N)ccc(c34)C2=O)c2cccnc12,i,-3,0,48,-13,-21
O=C(NCCCn1ccnc1)/C(=C/c1ccccc1)NC(=O)c1ccccc1,117,7,0,0,1,25*
Cc1c(COC(=O)NC(C)C)c(COC(=O)NC(C)C)c2n1CS(=O)(=O)C2,.,4,.,.,.,26*
COc1ccc(NC(=O)Nc2ccccc2SC)c(OC)c1,-6.3*,-2,3,0,8,0
CC(Sc1nncn1C)C(=O)Nc1nnc(-c2ccccc2)s1 (stereo not given),96,-6,4,3,8,-2
CCOC(=O)c1cccc(-n2cccc2/C=C2\NC(=O)N(CC(=O)O)C2=O)c1,98,3,.,0,-16,1
O=C(c1ccc([N+](=O)[O-])cc1[N+](=O)[O-])n1cnc2ccccc21,79*,0,-6,-1,-22,-1
O=C(NC1CC1)c1cccc(NC(=O)c2cnn(-c3ccccc3)n2)c1,.,-3,.,5,-1,-2
CC(C)c1ccc2oc(-c3ccc(NC(=O)c4ncn[nH]4)cc3)nc2c1,93,-1,-4,37,47*,-3
COc1ccc(-c2noc(CCCC(=O)N3CCN(c4cc(C)ccc4C)CC3)n2)cc1,107,-1,.,-3,42*,5
CCOC(=O)c1c(NC(=O)CSc2c[nH]c3ccccc23)sc2c1CCC2,98,-2,-1,-26,1,-2
CCc1ccc(/C=N\NC(=O)c2ccc(Br)o2)s1,94,4,0,-3,-14,-3
CN(Cc1ccccc1)C(=O)CN1C(=O)NC2(CCCc3sccc32)C1=O (stereo not given),107,4,.,-1,0,2
Cc1nc(NNC(=O)c2ccc(Cl)cc2Cl)cc(-c2ccccc2)n1,71*,7,-3,-3,1,0
O=C(Nc1cccnc1)NC1CCCCC1,.,3,-1,-3,-5,25*
COc1ccccc1Nc1nn2c(=O)c3ccc(C(=O)NCc4cccnc4)cc3nc2s1,94,.,7,51*,47*,.
CC1CC(C)CN(CCCNC(=O)c2ccc(CNS(=O)(=O)c3ccc(F)cc3)cc2)C1 (stereo not given),?,2,-11,-4,-4,-3
FC(F)Oc1ccc(N=C2SCC3CCCCN23)cc1 (stereo not given),98,-1,-3,-2,0,1
COc1cc(CCCN2C(=S)NC[C@@H]2c2ccccc2)cc(OC)c1OC,105,-7,10,1,3,-2
COc1ccc(C(=O)Nc2ccc(C(=O)Nc3nccs3)cc2)cc1[N+](=O)[O-],93,10,11,-8,54*,2
COC(=O)C(Cc1ccccc1)NC(=O)CNC(=O)c1ccccc1OC (stereo not given),96,1,2,0,11,0
O=C(Nc1nc(-c2ccccc2)c(-c2ccccc2)s1)c1ccc(S(=O)(=O)N2CCCC2)cc1,82*,0,4,-1,-1,-2
C#CCOCCOCCOCCNc1nc(N2CCOCC2)nc(N2CCN(C(=O)CCCCCCCCCCNC(=O)[C@@H]([C@H](C)CC)n3cc(CCCCCN)nn3)CC2)n1,100,8,.,-1,-7,22*
